# Experimental data: PubChem BioAssay AID871 (The Scripps Research Institute Molecular Screening Center, 2007)
# About 1,800 (0.95%) of roughly 190,000 compounds were called active.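 The calls were made as follows: active = activation above the screen-wide mean of compound activation plus 3 SD (cut at about 130% in these data); inactive = the rest.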 Only a selection was taken, and actives are over-represented in it overall.
# Experiment: enhancers of STAT3 transcriptional signaling – U3A cells, luciferase, luminescence, MLSCN library, primary screen (AID 871);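 also: 0% = background luminescence of wells with medium and substrate only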
# Details: IL-6 STAT3-luciferase reporter, at 5.6 µM, stronger effect = higher value, 100% = signal with IL-6 EC80 alone
# Outline: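 Material: STAT3-luciferase reporter U3A cells. Controls: IL-6-treated wells, 100% activation. Read-out: % activation versus median of IL-6-stimulated wells. Probe or stimulus: IL-6 stimulus at 33 ng/mL final. Timing: compound 1 h, then IL-6 6 h at 37 °C. Signal: reporter luminescence signal.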
row,SMILES,activation (% of control)
1,CCC1C(=O)c2ccccc2N(C)C1=O (configuration not stated),110% (inactive)
2,O=C(NCc1ccco1)c1cccn2c(=O)c3c4c(sc3nc12)CCCC4,154% (active)
3,COc1cccc(C(=O)Nc2ccc(N3CCCC3)cc2)c1,90.1% (inactive)
4,C/C(=N\NC(=O)CNc1cccc2ccccc12)c1ccc(Br)s1,137% (active)
5,COCCN(C(=O)c1ccccc1F)c1c(N)n(Cc2ccccc2)c(=O)[nH]c1=O,89.7% (inactive)
6,O=C(O)c1ccc(/C=N/NC(=S)NCc2ccccc2)cc1,96.6% (inactive)
7,COc1ccccc1CC(=O)Nc1ccc([N+](=O)[O-])cc1OC,99.8% (inactive)
8,CCOC(=O)c1c(/N=C/c2cc(C)ccc2O)sc2c1CCC2,99.7% (inactive)
9,O=c1[nH]c(CSc2ncc(-c3ccc(F)cc3)n2Cc2ccco2)nc2ccccc12,152% (active)
10,CC(=O)c1c(C)[nH]c(C(=O)Nc2cc(S(=O)(=O)N(C)C)ccc2C)c1C,90.9% (inactive)
11,Cc1c(C(=O)CN2CCOCC2)[nH]c2ccccc12,121% (inactive)
12,COC(=O)c1[nH]c2ccc(Br)cc2c1NC(=O)Oc1ccccc1,102% (inactive)
13,CCn1cc(C(=O)NCCCN2CCCCCC2)c(=O)c2cc(S(=O)(=O)N3CCc4ccccc4C3)ccc21,108% (inactive)
14,COc1ccc(-c2c3c(=O)n(C)c(=O)n(C)c3cn2NC(C)=O)cc1,109% (inactive)
15,O=C(N/N=C1\CCSC1)c1cc(Cl)ccc1O,100% (inactive)
16,c1ccc(-c2cn3c(n2)CCc2ccc4cccnc4c2-3)cc1,157% (active)
17,CSc1ccc(CN(C)CC(=O)NCc2ccc(F)cc2)cc1,106% (inactive)
18,Cc1nn2c3ccccc3nc2n(C)c1=O,91% (inactive)
19,NC(=O)CC[C@@H]1NC(=O)[C@H](CO)NC(=O)c2cc([N+](=O)[O-])cc(I)c2NCC[C@@H](C(N)=O)NC1=O,95.5% (inactive)
20,Fc1ccc2nc(-c3ccccc3)nc(SCc3nnc(-c4ccccc4)o3)c2c1,141% (active)
21,CCOP(=O)(OCC)C(Nc1ccc([N+](=O)[O-])cc1)c1ccc(Cl)cc1 (configuration not stated),109% (inactive)
22,Fc1cc(F)c2nc(Nc3nc4c(F)cccc4s3)sc2c1,129% (inactive)
23,CCCS(=O)(=O)Nc1c(C(=O)O)[nH]c2ccccc12,184% (active)
24,O=C(c1cn2ccccc2n1)N1CCc2c([nH]c3ccccc23)C1c1ccccn1 (configuration not stated),105% (inactive)
25,COc1ccc2c(c1)CCc1cn3ncc(C#N)c3nc1-2,100% (inactive)
26,CCNCc1cc2cc(C)ccc2[nH]c1=O,139% (active)

row,SMILES,activation (% of control)
1,CCCn1c(C)cc(/C=C(\C#N)C(=O)OCC(=O)Nc2cc(OC)c(OC)c(OC)c2)c1C,103% (inactive)
2,OC(COc1ccc2ccccc2c1)Cn1cncn1 (configuration not stated),97.5% (inactive)
3,NS(=O)(=O)c1ccc(NC(=O)COC(=O)CCc2c[nH]c3ccccc23)cc1,108% (inactive)
4,COc1cccc(NC(=O)c2ccc3c(SCC(=O)O)c4c(nc3c2)CCCC4)c1,106% (inactive)
5,CC(=O)NC1(c2ccc(F)cc2)CCN(C(=O)c2c(F)cccc2F)CC1,104% (inactive)
6,CCCC(=O)N=c1sc2cccc(F)c2n1C,113% (inactive)
7,O=C(NC1CCCCC1)N1CCc2[nH]c3ccccc3c2C1,96% (inactive)
8,CC(=O)n1c(C=Nc2ccccc2)c(O)c2ccccc21,134% (active)
9,O=S1(=O)CC/C(=N\Nc2ccc(F)cc2)c2ccsc21,80.3% (inactive)
10,Cc1ccc(OCc2n[nH]c(=S)n2-c2ccccc2)cc1,105% (inactive)
11,O=C(CC1NCCc2ccccc21)Nc1cccc(Cl)c1 (configuration not stated),100% (inactive)
12,COc1ccc(N2C(=O)CC(Nc3ccc(F)cc3)C2=O)c([N+](=O)[O-])c1 (configuration not stated),92.9% (inactive)
13,CCOC(=O)C1CCN(C(=O)c2oc3ccc(S(=O)(=O)N4CCCCCC4)cc3c2C)CC1,89.9% (inactive)
14,CCOC(=O)CNC(=O)/C=C/c1c(Cl)cccc1Cl,86.6% (inactive)
15,CCOC(=O)N1CCN(C(=O)c2cc3c(-c4ccc(Cl)cc4)nn(C)c3s2)CC1,107% (inactive)
16,CSc1nc(N(C)NC(=O)c2cccc(C)c2)c2ccccc2n1,139% (active)
17,Cc1ccccc1CC1(CO)CCCN(Cc2ccc3c(c2)OCCO3)C1 (configuration not stated),93.5% (inactive)
18,Cc1ccc(C2=NN(C)c3nc4ccccc4n3C2)cc1,170% (active)
19,CCOc1ccc(-n2c(SCC(=O)NC3CCS(=O)(=O)C3)nnc2-c2cccnc2)cc1 (configuration not stated),99.7% (inactive)
20,Cc1ccc(C(=O)Nc2cccc3ncccc23)cc1[N+](=O)[O-],94.5% (inactive)
21,COc1cccc(/C=C(/CC(=O)Nc2ccc(N3CCOCC3)cc2)c2nc3ccccc3s2)c1,143% (active)
22,CC(C)(C)c1ccc(NC(=O)COC(=O)CCc2nc3ccccc3c(=O)[nH]2)cc1,95.4% (inactive)
23,Cc1ccc(/C=N/NC(=O)COc2ccccc2-c2ccccc2)cc1,148% (active)
24,COc1ccc(Cl)cc1N(CC(=O)N1CCCCC1)S(C)(=O)=O,99% (inactive)
25,O=C(Nc1ccccc1)Nc1nc2ccccc2s1,100% (inactive)
26,Nc1ccc(S(=O)(=O)Nc2nccc(/C=C/c3ccc(Br)s3)n2)cc1,92.4% (inactive)

row,SMILES,activation (% of control)
1,CCC(=O)N(Cc1ccccc1)c1ccccn1,101% (inactive)
2,CC(C)COP(=O)(c1ccc(N(C)C)cc1)C(Nc1ccccc1)c1cccnc1 (configuration not stated),106% (inactive)
3,COc1ccc(OC)c2c1sc(=NC(=O)CN1C(=O)CCC1=O)n2C,101% (inactive)
4,COc1ccc(NS(=O)(=O)c2ccc(O)c(C(=O)OCC(=O)NC3CCCCC3)c2)cc1,102% (inactive)
5,O=C(CSc1nnc(-c2c[nH]c3ccccc23)o1)c1ccccc1,106% (inactive)
6,CC(=O)Nc1ccc(NC(=O)COc2ncnc3ccccc23)cc1,95.9% (inactive)
7,COc1cc2c(cc1OC)CN(C(=O)c1ccc(S(=O)(=O)N3CCCCCC3)cc1)CC2,92.7% (inactive)
8,CSc1nc2sc3c(c2c(=O)[nH]1)CCc1ccccc1-3,136% (active)
9,COc1ccc(C2C(C(C)=O)=C(O)C(=O)N2c2nccs2)cc1 (configuration not stated),134% (active)
10,Cc1ccc(OCC(=O)N/N=C/c2ccncc2)cc1,95.8% (inactive)
11,Cc1cccc(C(=O)N2CCc3c([nH]c4ccccc34)C2CC(C)C)n1 (configuration not stated),145% (active)
12,O=C(CN1CCc2ccccc21)NC(c1ccccc1)c1ccccc1,103% (inactive)
13,C[n+]1ccc(/C=C/c2c[nH]c3ccccc23)cc1,115% (inactive)
14,Cc1nc2ccccc2cc1OCc1ccc(F)cc1,44.1% (inactive)
15,CC12CN(NC(=O)c3ccc(Cl)cc3)C3(C#N)CC1CCC23C (configuration not stated),104% (inactive)
16,CCOC(=O)c1cnc2c(c(C)nn2CC)c1Cl,107% (inactive)
17,Cc1c(CCO)c(=O)n(-c2ccccc2)n1S(=O)(=O)c1ccc(F)cc1,100% (inactive)
18,COc1ccc(-c2csc(NC(=O)COC(=O)Cc3ccc(Cl)cc3Cl)n2)cc1,100% (inactive)
19,CN(NC(=O)c1ccccc1)c1nc2ccccc2nc1C(F)(F)F,96% (inactive)
20,O=C(Nc1cc(C(F)(F)F)ccc1Cl)c1cc(C2CC2)on1,150% (active)
21,COc1ccc2nc(Nc3nc4cc5c(cc4s3)OCCO5)sc2c1,93.3% (inactive)
22,COc1ccc(C=Nc2cccc3ncccc23)cc1,109% (inactive)
23,c1ccc(C2c3[nH]c4ccccc4c3CCN2Cc2cccn2-c2cccnc2)nc1 (configuration not stated),94% (inactive)
24,CCOc1cc(NC(=S)NCCCN(C)C)c(OCC)cc1NC(=O)C1CC1,99.1% (inactive)
25,O=C(C1=C(O)C(=O)N(Cc2ccccc2)C1c1cccnc1)c1ccco1 (configuration not stated),100% (inactive)
